The values below come from the RNAGym collection of RNA variant scans (doi:10.1126/science.aae0568).

Fewer inactive variants are shown than the library holds.

B1: tRNA (parent)
chain: GUUCCGUUGGCGUAAUGGUAACGCGUCUCCCUCCUAAGGAGAAGACUGCGGGUUCGAGUCCCGUACGGAACG

The variants in the data set derive from B1. As to the kind of experiment: yeast fitness relative to wild type (ratio to wild type); higher = fitter; tRNA-Arg(CCU), competitive growth, 37 C, YPD. In short, it runs like this: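 Variants of the tRNA-Arg(CCU) gene, chemically synthesised with a 3% per-site mutation rate at 69 sites, were placed at the native genomic locus in Saccharomyces cerevisiae. The pooled strains were competed in YPD at 37°C for 24 hours in six parallel replicates. Gene amplicons from the start population and from each end population were read by 100-nucleotide paired-end sequencing. Darwinian fitness relative to wild type came from changes in genotype frequencies; genotypes needed ≥ 100 starting reads, and estimates < 0.5 were set to 0.5.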
Turning to U32G G39C G52C, the yeast fitness came out at 0.531. As to C33A C49U C66U, the yeast fitness was 0.524. For U32G C33G A65U the value was at most 0.5. For C33G A43G G58A G67A A69U the value was 0.573; for C33G G41C A43C G67C, at most 0.5; for C33G C66G, 0.604. C33G C61A C66U: the yeast fitness stood at 0.583. On to C33A G50U, for which the yeast fitness amounted to 0.524. Turning to C33A A45U A70C, the yeast fitness came out at 0.512. On to C33G C46U C60U, for which the yeast fitness was at most 0.5. With C33A G56C, the yeast fitness was determined as 0.634. The figure for C33G A36U C49A is at most 0.5; for C33U A36G A45C A57U U59C it is at most 0.5; for C33G A36U G39A A57U it is at most 0.5. As to C33A G48C A70G, the yeast fitness is at most 0.5. As to C33A A36U G41A G48A, the yeast fitness is at most 0.5. The figure for C33G A57U C62U is at most 0.5. As for C33G G38C C55A A65U, the yeast fitness turned out to be 0.665. As to C33A C49A, the yeast fitness came out at 0.597.

As to C33G A40G G58A C66G, the yeast fitness is at most 0.5. The figure for U32C U53A is 0.691; for U32C U53C it is 0.766; for C33A A37C G63A it is at most 0.5. Regarding C33G A43C C62A G67C, the yeast fitness is 0.743. The figure for U32C C66U G68C is 0.554; for C33G U47A C61A C66U it is at most 0.5; for C33G C34G A43C G48C C62U it is at most 0.5. Take C33G G68A: the yeast fitness turned out to be 0.671.

Consider C33G G68C, for which the yeast fitness stood at 0.558. The figure for C33U A42C C62A is at most 0.5; for C33G U35C G39A it is at most 0.5; for C33G G41C G56C G58A U59C G63C A65U it is at most 0.5.

Consider U32C C34G G41C, for which the yeast fitness is at most 0.5. With C33U A37U C60G A69C, the yeast fitness is at most 0.5. With C33G G51A, the yeast fitness turned out to be 0.626. For C33G G51C the value was at most 0.5; for C33G A69U, 0.764; for C33G A69C, 0.742. Consider U32C C60U, for which the yeast fitness was found to be 0.642. In the case of U32C C60A, the yeast fitness was 0.645. Consider C33A A36C G48A C66G, for which the yeast fitness is at most 0.5. On to U32C C55U A69U, for which the yeast fitness was determined as 0.55. As to C33A A36U C66U, the yeast fitness was at most 0.5.

Consider U32C C60G C62G, for which the yeast fitness was at most 0.5. As to U32C G41C G58U, the yeast fitness amounted to 0.533. The figure for U32C C55U G67A is at most 0.5. Take C33G G51C C66G G67C: the yeast fitness was at most 0.5.

For U32C G44A C61G, the yeast fitness is at most 0.5. As for C33G C61U C62G C66U, the yeast fitness is at most 0.5. For the variant C33G G51A U53A G56A G67C, the yeast fitness was at most 0.5. For C33G C34U G38C, the yeast fitness is at most 0.5. For the variant C33G G38A G41A, the yeast fitness is at most 0.5. The figure for C33A A36C is 0.526. Take U32C C46G G56C: the yeast fitness is at most 0.5. Consider C33G A42G G52A C62A A69U A70U, for which the yeast fitness is at most 0.5.

On to U32C C49U, for which the yeast fitness came to 0.971. The figure for U32C U64G is 0.754; for U32C U64C it is 0.946; for C33A C55G C66U it is at most 0.5.

For C33G G67U G68C A69U, the yeast fitness was at most 0.5. For C33G G44C, the yeast fitness is 0.735. For U32C C49U A57C, the yeast fitness worked out at 0.654. As to U32C C34A C62A, the yeast fitness turned out to be 0.591. Regarding C33G C34A A40C, the yeast fitness was at most 0.5. The figure for U32C C34U A45U A70U is 0.826; for C33G A45U C46U it is at most 0.5.

Regarding C33A C46A C61G A69G, the yeast fitness was at most 0.5. Turning to U32G U35G A36C, the yeast fitness is at most 0.5. As for C33A C34U, the yeast fitness is at most 0.5. The figure for C33A C34G A57U is at most 0.5; for C33U A36U G51C A69U it is 0.551; for U32C C46G A65G it is 0.917. Regarding C33A G51C C62G, the yeast fitness is at most 0.5. The figure for U32G C34A A40C C60U is at most 0.5; for C33A G38C A43G U53C it is 0.547. Consider U32G U35G A36C U54C, for which the yeast fitness is at most 0.5.

For the variant C33A G50C U53C U64C G68U, the yeast fitness came out at 0.586. For U32G A36U A45G, the yeast fitness was at most 0.5. The figure for C33G A37G A40C C49G G67C is at most 0.5. Turning to C33U A40C A45C U59G C60U, the yeast fitness is at most 0.5. For U32C C34A the value was 0.729; for U32G C49G C55A, 0.65.

As to C33A U54G, the yeast fitness was found to be 0.518.

As for C33A U54C, the yeast fitness stood at 0.561. For C33G A57U, the yeast fitness was at most 0.5. Turning to C33G A57C, the yeast fitness was at most 0.5. The figure for C33A A43G A45C is at most 0.5; for C33A G38C G50A it is at most 0.5. For the variant U32G G39C A57U C62G, the yeast fitness was at most 0.5.

With C33G A40G U59A, the yeast fitness was at most 0.5. In the case of C33G G41C A43C C61U C66U, the yeast fitness was at most 0.5.

As to C33U A40U, the yeast fitness is 0.616. Consider C33U A40C, for which the yeast fitness is 0.777. For the variant C33G A37U A40C, the yeast fitness was at most 0.5.

U32C C55U A57C G67A: the yeast fitness was found to be 0.638. In the case of C33G G63C, the yeast fitness was at most 0.5. On to C33A A37C G56A A65G C66U, for which the yeast fitness was at most 0.5. For U32C U54G C62U the value was 0.565; for C33A C46A G58A A70G, at most 0.5; for C33A A57U C66U, 0.555.

For the variant C33A C55U, the yeast fitness was 0.581. Take U32G A70G: the yeast fitness came out at 0.628. As for U32G A70C, the yeast fitness was determined as 0.787. On to C33A G67C, for which the yeast fitness was found to be 0.621.

With C33A G67A, the yeast fitness worked out at 0.586. On to C33G A36U G44A U59C, for which the yeast fitness turned out to be 0.611. Consider C33A C49U C62G, for which the yeast fitness turned out to be 0.735. For C33A A40U G51U U64A, the yeast fitness is at most 0.5. On to U32G G63A, for which the yeast fitness is 0.557. For the variant U32C C34U U35C A45G U54A, the yeast fitness was at most 0.5.

C33G U47C C62A: the yeast fitness amounted to 0.601.

Turning to U32G A37U, the yeast fitness was 0.55. C33A U53A: the yeast fitness is at most 0.5.

With C33G G56C A70U, the yeast fitness came out at 0.727. In the case of C33A A45U C66A, the yeast fitness is at most 0.5.

Take U32G A40U G52A A57U A65C: the yeast fitness is at most 0.5. As to C33A G39A G52C C55G, the yeast fitness is at most 0.5. As to U32C C34A A40C U54C C66U, the yeast fitness was 0.534. For the variant C33G C34G U35A G44A, the yeast fitness was at most 0.5. For C33G A42G G52A C62A, the yeast fitness is at most 0.5. With C33G A36G G39C G67U, the yeast fitness was at most 0.5.

As for C33A A69G, the yeast fitness turned out to be 0.655. With C33A A37G G39C C55U, the yeast fitness was at most 0.5. As for C33A C60G A70G, the yeast fitness is at most 0.5. The figure for C33A G56C A70C is 0.574; for C33U A42C C46A it is at most 0.5. Take C33U A42C C55G G68C: the yeast fitness was at most 0.5. As for C33U A36C A70G, the yeast fitness was at most 0.5. Regarding U32C C33U A70G, the yeast fitness amounted to 0.681. The figure for C33A U64A A70C is at most 0.5.

With C33A G38A A40C A43G G51C C61G, the yeast fitness is at most 0.5. In the case of U32C U59G, the yeast fitness stood at 0.878. Take C33U A37C: the yeast fitness came out at 0.556. As to C33U A37U, the yeast fitness is 0.55. The figure for U32C G44A A69U is 1.05; for C33A G44A G68U it is at most 0.5; for C33U A40C C60G it is at most 0.5. For C33G C34U C55U A65U G68C, the yeast fitness is at most 0.5. On to C33G A40G G51C C61U A65U, for which the yeast fitness was 0.667.

Consider C33U A37U C62U, for which the yeast fitness was at most 0.5. Turning to C33G G41C, the yeast fitness worked out at 0.58.

For U32C G52C G67A A69C, the yeast fitness was at most 0.5. For the variant C33G C62G, the yeast fitness was 0.597. C33G G38C A70C: the yeast fitness came to 0.705. In the case of C33G C34U, the yeast fitness is 0.563.

Regarding C33G U59A C60G C61G, the yeast fitness was at most 0.5. Take C33G C34U U53C C61U: the yeast fitness is at most 0.5.

For the variant U32C G51C C61U, the yeast fitness is at most 0.5. The figure for C33G C60U A69U is at most 0.5; for U32C C66U it is 0.966. With C33G G41A U47A C61U A69U, the yeast fitness is at most 0.5.

With C33G G39A C49G U54A, the yeast fitness was at most 0.5. With C33A C60U, the yeast fitness was at most 0.5. For the variant C33A C46A G67A, the yeast fitness was at most 0.5. For U32C G68C, the yeast fitness is 0.808.

Turning to C33G A36C, the yeast fitness is at most 0.5. With C33G A36U, the yeast fitness stood at 0.589. Regarding U32C G38C G41C A65G, the yeast fitness was at most 0.5. The figure for C33A G44A A70C is 0.547. With C33A G48C A69G, the yeast fitness was 0.684. In the case of C33A G44A, the yeast fitness turned out to be 0.617. As to C33U A37G C49U A57U, the yeast fitness is at most 0.5. For C33G C34G U35C C46U the value was at most 0.5; for C33G A43C, 0.666; for C33A A40G A42G, 0.564. For C33G G56C the value was 0.679; for C33G A40G G52C, at most 0.5.
